In ChEMBL document CHEMBL4190269, “Design, synthesis and biological evaluation of novel 6-substituted pyrrolo [3,2-d] pyrimidine analogues as antifolate antitumor agents” (2017):
The source made the active and inactive calls. The calls are words filed in the database; no cut-off is given here.

Assays:
HL-60 [1] = experiment: Antiproliferative activity against human HL60 cells after 48 hrs by MTS assay; type: functional; conditions: HL-60, 48 h
Summary of the method: (§1)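 Cells in RPMI-1640 or DMEM with 10% FBS, 37 °C, 5% CO2. Exponentially growing cells seeded at 5 × 10^3 per well and grown 12 h. Compounds added at 10 nM to 100 μM for 48 h. MTS reagent added for 3 h, then OD read at 490 nm. 0.1% DMSO as control. Mean viability from three independent experiments.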

A549 [2] = experiment: Antiproliferative activity against human A549 cells after 48 hrs by MTS assay; type: functional; conditions: A549, 48 h; summary of the method: as §1
NCI-H1299 = experiment: Antiproliferative activity against human NCI-H1299 cells after 48 hrs by MTS assay; type: functional; conditions: NCI-H1299, 48 h; summary of the method: as §1
HeLa = experiment: Antiproliferative activity against human HeLa cells after 48 hrs by MTS assay; type: functional; summary of the method: as §1
HCT-116 = experiment: Antiproliferative activity against human HCT116 cells after 48 hrs by MTS assay; type: functional; conditions: HCT-116, 48 h
HT-29 = experiment: Antiproliferative activity against human HT-29 cells after 48 hrs by MTS assay; type: functional; conditions: HT-29, 48 h; summary of the method: as §1
A549 [3] = experiment: Inhibition of colony formation in human A549 cells at 20 uM treated for 48 hrs followed by compound washout measured after 8 days by Giemsa staining based assay; type: functional, cell-based
Summary of the method: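 About 100 A549 cells per well plated and kept 24 h in RPMI with 10% dFBS and 2 nM LCV at 37 °C, 5% CO2. Compound at 0-20 μM added for 48 h, then medium replaced with drug-free medium for 8 days. Colonies fixed in methanol 30 min, Giemsa-stained 30 min, then counted.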

[4] = target: T1, Dihydrofolate reductase (Homo sapiens) (UniProt P00374); experiment: Inhibition of recombinant human DHFR at 100 uM using dihydrofolate as substrate in presence of NADPH by spectrophotometric method relative to control
T1 sequence (whole entry): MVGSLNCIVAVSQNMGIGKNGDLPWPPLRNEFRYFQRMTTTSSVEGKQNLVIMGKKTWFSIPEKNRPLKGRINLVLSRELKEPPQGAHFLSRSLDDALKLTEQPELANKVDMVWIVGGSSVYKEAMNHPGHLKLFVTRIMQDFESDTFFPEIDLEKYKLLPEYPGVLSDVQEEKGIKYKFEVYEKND
Summary of the method: (§2)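 Recombinant human DHFR assayed with 0.1 mM dihydrofolate, 0.3 mM NADPH and 100 mM KCl, pH 7.5, 32 °C. Reaction started by adding enzyme and followed as OD change at 340 nm. Percent inhibition recorded at 1, 10 and 100 μM.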

[5] = target: T1, Dihydrofolate reductase (Homo sapiens); experiment: Inhibition of recombinant human DHFR at 1 to 10 uM using dihydrofolate as substrate in presence of NADPH by spectrophotometric method; summary of the method: as §2
HL-60 [6] = experiment: Antiproliferative activity against human HL60 cells up to 1000 uM after 48 hrs in presence of excess of adenosine and AICA by MTS assay; type: functional, cell-based
HL-60 [7] = experiment: Antiproliferative activity against human HL60 cells up to 1000 uM after 48 hrs in presence of excess of thymidine by MTS assay; type: functional, cell-based
A549 [8] = experiment: Cell cycle arrest in human A549 cells assessed as accumulation at G1 phase at 1 uM after 72 hrs by propidium iodide staining based flow cytometry (reference value: 40.9%); type: functional
Summary of the method: (§3)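 A549 cells treated 72 h in RPMI1640 with 10% dFBS and 2 nM LCV. Washed twice in ice-cold PBS and fixed in 70% ethanol at 4 °C overnight. Stained ≥20 min at room temperature in the dark with 50 μg/mL PI and 100 μg/mL RNase. Phase percentages from 1 × 10^4 cells by flow cytometry. DMSO-treated cells as reference.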

A549 [9] = experiment: Cell cycle arrest in human A549 cells assessed as accumulation at S phase at 1 uM after 72 hrs by propidium iodide staining based flow cytometry (reference value: 51.3%); type: functional; summary of the method: as §3
A549 [10] = experiment: Cell cycle arrest in human A549 cells assessed as accumulation at G2 phase at 1 uM after 72 hrs by propidium iodide staining based flow cytometry (reference value: 7.8%); type: functional; summary of the method: as §3
A549 [11] = experiment: Cell cycle arrest in human A549 cells assessed as accumulation at G1 phase at 10 uM after 72 hrs by propidium iodide staining based flow cytometry (reference value: 40.9%); type: functional; summary of the method: as §3
A549 [12] = experiment: Cell cycle arrest in human A549 cells assessed as accumulation at S phase at 10 uM after 72 hrs by propidium iodide staining based flow cytometry (reference value: 51.3%); type: functional; summary of the method: as §3
A549 [13] = experiment: Cell cycle arrest in human A549 cells assessed as accumulation at G2 phase at 10 uM after 72 hrs by propidium iodide staining based flow cytometry (reference value: 7.8%); type: functional; summary of the method: as §3
A549 [14] = experiment: Induction of apoptosis in human A549 cells assessed as necrotic cells at 1 uM after 72 hrs by Annexin V-FITC/propidium iodide staining based flow cytometry (reference value: 3.58%); type: functional
Summary of the method: (§4)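 A549 cells exposed 72 h in RPMI with 10% dFBS and 2 nM LCV, with an untreated control. Harvested by trypsinization and washed twice in cold PBS. Stained with annexin V-FITC/PI and ≥1 × 10^4 cells analyzed by flow cytometry. Quadrants: LR early apoptosis, UR late apoptosis/necrosis, UL dead, LL viable.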

A549 [15] = experiment: Induction of apoptosis in human A549 cells assessed as late apoptotic cells at 1 uM after 72 hrs by Annexin V-FITC/propidium iodide staining based flow cytometry (reference value: 1.24%); type: functional; summary of the method: as §4
A549 [16] = experiment: Induction of apoptosis in human A549 cells assessed as live cells at 1 uM after 72 hrs by Annexin V-FITC/propidium iodide staining based flow cytometry (reference value: 94.86%); type: functional; summary of the method: as §4
A549 [17] = experiment: Induction of apoptosis in human A549 cells assessed as early apoptotic cells at 1 uM after 72 hrs by Annexin V-FITC/propidium iodide staining based flow cytometry (reference value: 0.32%); type: functional; summary of the method: as §4
A549 [18] = experiment: Induction of apoptosis in human A549 cells assessed as necrotic cells at 10 uM after 72 hrs by Annexin V-FITC/propidium iodide staining based flow cytometry (reference value: 3.58%); type: functional; summary of the method: as §4
A549 [19] = experiment: Induction of apoptosis in human A549 cells assessed as late apoptotic cells at 10 uM after 72 hrs by Annexin V-FITC/propidium iodide staining based flow cytometry (reference value: 1.24%); type: functional; summary of the method: as §4
A549 [20] = experiment: Induction of apoptosis in human A549 cells assessed as live cells at 10 uM after 72 hrs by Annexin V-FITC/propidium iodide staining based flow cytometry (reference value: 94.86%); type: functional; summary of the method: as §4
A549 [21] = experiment: Induction of apoptosis in human A549 cells assessed as early apoptotic cells at 10 uM after 72 hrs by Annexin V-FITC/propidium iodide staining based flow cytometry (reference value: 0.32%); type: functional; summary of the method: as §4

| SMILES | GI50 (HL-60 [1]) [µM] | GI50 (A549 [2]) [µM] | GI50 (NCI-H1299) [µM] | GI50 (HeLa) [µM] | GI50 (HCT-116) [µM] | GI50 (HT-29) [µM] | also measured |
| --- | --- | --- | --- | --- | --- | --- | --- |
| C=CCn1c(CNc2ccc(C(=O)N[C@@H](CCC(=O)O)C(=O)O)cc2)cc2nc(N)[nH]c(=O)c21 | 15.5 | 57.3 | 68.4 | 82.7 | > 100 | 98.5 |  |
| Nc1nc2cc(CCc3ccc(C(=O)N[C@@H](CCC(=O)O)C(=O)O)cc3)[nH]c2c(=O)[nH]1 | 8.92 | 0.73 | 1.72 | 73.1 | 54.6 | 99.1 | inhibition (A549 [3]): Active; inhibition [4]: 66.7%; inhibition [5]: Active; Activity (HL-60 [6]): Active; Activity (HL-60 [7]): Active; Activity (A549 [8]): 33.7%; Activity (A549 [9]): 51.3%; Activity (A549 [10]): 15%; Activity (A549 [11]): 35%; Activity (A549 [12]): 45.6%; Activity (A549 [13]): 19.4%; Activity (A549 [14]): 4.46%; Activity (A549 [15]): 1.07%; Activity (A549 [16]): 94.08%; Activity (A549 [17]): 0.39%; Activity (A549 [18]): 3.56%; Activity (A549 [19]): 3.21%; Activity (A549 [20]): 88.02%; Activity (A549 [21]): 4.4% |
| Nc1nc2c(Br)c(CNc3ccc(C(=O)N[C@@H](CCC(=O)O)C(=O)O)cc3)[nH]c2c(=O)[nH]1 | 40.1 | 83 | > 100 | > 100 | > 100 | > 100 |  |
| Nc1nc2c(I)c(CNc3ccc(C(=O)N[C@@H](CCC(=O)O)C(=O)O)cc3)[nH]c2c(=O)[nH]1 | 54.2 | > 100 | > 100 | > 100 | > 100 | > 100 |  |
| CN(Cc1cnc2nc(N)nc(N)c2n1)c1ccc(C(=O)N[C@@H](CCC(=O)O)C(=O)O)cc1 [METHOTREXATE] | 0.038 | 0.014 | 0.072 | > 100 | 0.13 | > 100 | Activity (A549 [8]): 62%; Activity (A549 [9]): 38%; Activity (A549 [10]): 0% |
| Cn1c(CNc2ccc(C(=O)N[C@@H](CCC(=O)O)C(=O)O)cc2)cc2nc(N)[nH]c(=O)c21 | 13.5 | 46 | 51.3 | 94.4 | > 100 | > 100 |  |

Second part, led by results:

| GI50 (HL-60 [1]) [µM] | GI50 (A549 [2]) [µM] | GI50 (NCI-H1299) [µM] | GI50 (HeLa) [µM] | GI50 (HCT-116) [µM] | GI50 (HT-29) [µM] | SMILES | also measured |
| --- | --- | --- | --- | --- | --- | --- | --- |
| 47.4 | 79 | 73.1 | 85.1 | > 100 | > 100 | Nc1nc2cc(CNc3ccc(C(=O)N[C@@H](CCC(=O)O)C(=O)O)cc3)[nH]c2c(=O)[nH]1 |  |
| > 100 | > 100 | > 100 | > 100 | > 100 | > 100 | CN(Cc1cc2nc(N)[nH]c(=O)c2[nH]1)c1ccc(C(=O)N[C@@H](CCC(=O)O)C(=O)O)cc1 |  |
| > 100 | > 100 | > 100 | > 100 | > 100 | > 100 | C#CCN(Cc1cc2nc(N)[nH]c(=O)c2[nH]1)c1ccc(C(=O)N[C@@H](CCC(=O)O)C(=O)O)cc1 |  |
| > 100 | > 100 | > 100 | > 100 | > 100 | > 100 | CCN(Cc1cc2nc(N)[nH]c(=O)c2[nH]1)c1ccc(C(=O)N[C@@H](CCC(=O)O)C(=O)O)cc1 |  |
